For 14 compounds, inhibition and Activity results are on record in ChEMBL document CHEMBL3352149, “Promiscuity and selectivity in covalent enzyme inhibition: a systematic study of electrophilic fragments” (J Med Chem, 2014).

Usually inhibition stands for the drop in the measured response relative to a control, in per cent. A low value points to little suppression.

Assay [1] concerns Escherichia coli. The experiment in a line: Inhibition of wild-type Escherichia coli MurB compound preincubated for 10 mins before substrate addition at 25 uM measured after 15 mins by LC-MS method. The method in brief:
(§1)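 E. coli wild-type enzyme (4 nM) was preincubated with 25 μM compound for 10 min at 37 °C. Enzymatically generated nucleotide-sugar substrate (~200 μM) plus ATP (~200 μM), or NADPH 200 μM for MurB, was added for 10 min. Reactions were started with amino-acid cosubstrate (MurC–F) or EP-UNAG (MurB), run 15 min at 37 °C, and quenched with formic acid. Product was measured by negative-ESI LC-MS EIC peak area. MgCl2: MurC 10, MurD/E 2, MurF 5 mM; MurB had 5 mM KCl. All in 50 mM NH4HCO3, 0.07% BSA, 1% DMSO; triplicate.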

Assay [2] concerns Escherichia coli. Kind of assay: Inhibition of wild-type Escherichia coli MurA compound preincubated for 10 mins before substrate addition at 25 uM measured after 15 mins by LC-MS method.
The target in assay [3] is Genome polyprotein (West Nile virus) (UniProt P06935). Kind of assay: Inhibition of West Nile virus NS2B-NS3 protease at 50 uM.
The target of assay [4] is Methionine aminopeptidase 1 (Homo sapiens) (UniProt P53582). The experiment in a line: Inhibition of human MetAP at 25 uM after 20 mins by HPLC analysis. Summed up: (§2)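 Endpoint assay. Enzyme (50 nM) was preincubated with 25 μM compound for 20 min at 37 °C in 50 mM Tris pH 7.5, 100 mM NaCl, 100 μM CoCl2, 0.075% BSA. MGMM substrate (400 μM) was then added for 15 min (human MetAP-1) or 20 min (E. coli MetAP). Reactions were stopped with TFA. GMM product was quantified by RP-HPLC, UV 214 nm. Triplicate.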

In assay [5] the test system is Escherichia coli. The experiment in a line: Inhibition of Escherichia coli MetAP at 25 uM after 20 mins by HPLC analysis. The method in brief:
as §2

A short description of assay [6]: GSH reactivity of the compound assessed as adducts formation by RP-HPLC analysis. Summed up:
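Fresh aqueous glutathione (10 mM solution) was added to 50 mM Tris-maleate buffer, pH 7.5. The reaction was started with compound from 10 mM DMSO stock (final 250 μM). Mixtures were followed by reversed-phase HPLC on an ODS column with a gradient to 100% B; rate constants are given in l·mol⁻¹·s⁻¹.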

A further assay concerns the target Prothrombin (Bos taurus) (UniProt P00735). Kind of assay: Inhibition of Bovine thrombin using Boc-Val-Pro-Arg-AMC as substrate compound preincubated at 25 uM for 15 mins by fluorescence assay. Summed up:
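Bovine thrombin (final 10 nM) was preincubated 15 min with 25 μM compound in 50 mM Tris-HCl pH 7.5, 150 mM NaCl, 0.05% Tween 20. The reaction was started with Boc-Val-Pro-Arg-AMC (50 μM final). Fluorescence (ex 355/em 460 nm) was monitored continuously for 10 min; activity taken as slope (RFU/s). Triplicate.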

Assay [7] relates to Escherichia coli. Kind of assay: Inhibition of wild-type Escherichia coli MurC compound preincubated for 10 mins before substrate addition at 25 uM measured after 15 mins by LC-MS method. Summed up: as §1
Assay [8] concerns Escherichia coli. Kind of assay: Inhibition of wild-type Escherichia coli MurD compound preincubated for 10 mins before substrate addition at 25 uM measured after 15 mins by LC-MS method. Summed up:
as §1

Assay [9] concerns Escherichia coli. The experiment in a line: Inhibition of wild-type Escherichia coli MurF compound preincubated for 10 mins before substrate addition at 25 uM measured after 15 mins by LC-MS method. Summed up:
as §1

For assay [10], the system named is Escherichia coli. The experiment in a line: Inhibition of wild-type Escherichia coli MurE compound preincubated for 10 mins before substrate addition at 25 uM measured after 15 mins by LC-MS method. Summed up:
as §1

For assay [11], the target named is Genome polyprotein (dengue virus type 2) (UniProt P12823). Kind of assay: Inhibition of Dengue virus serotype 2 NS2B-NS3 protease at 50 uM.

Genome polyprotein (West Nile virus), sequence (P06935 whole entry): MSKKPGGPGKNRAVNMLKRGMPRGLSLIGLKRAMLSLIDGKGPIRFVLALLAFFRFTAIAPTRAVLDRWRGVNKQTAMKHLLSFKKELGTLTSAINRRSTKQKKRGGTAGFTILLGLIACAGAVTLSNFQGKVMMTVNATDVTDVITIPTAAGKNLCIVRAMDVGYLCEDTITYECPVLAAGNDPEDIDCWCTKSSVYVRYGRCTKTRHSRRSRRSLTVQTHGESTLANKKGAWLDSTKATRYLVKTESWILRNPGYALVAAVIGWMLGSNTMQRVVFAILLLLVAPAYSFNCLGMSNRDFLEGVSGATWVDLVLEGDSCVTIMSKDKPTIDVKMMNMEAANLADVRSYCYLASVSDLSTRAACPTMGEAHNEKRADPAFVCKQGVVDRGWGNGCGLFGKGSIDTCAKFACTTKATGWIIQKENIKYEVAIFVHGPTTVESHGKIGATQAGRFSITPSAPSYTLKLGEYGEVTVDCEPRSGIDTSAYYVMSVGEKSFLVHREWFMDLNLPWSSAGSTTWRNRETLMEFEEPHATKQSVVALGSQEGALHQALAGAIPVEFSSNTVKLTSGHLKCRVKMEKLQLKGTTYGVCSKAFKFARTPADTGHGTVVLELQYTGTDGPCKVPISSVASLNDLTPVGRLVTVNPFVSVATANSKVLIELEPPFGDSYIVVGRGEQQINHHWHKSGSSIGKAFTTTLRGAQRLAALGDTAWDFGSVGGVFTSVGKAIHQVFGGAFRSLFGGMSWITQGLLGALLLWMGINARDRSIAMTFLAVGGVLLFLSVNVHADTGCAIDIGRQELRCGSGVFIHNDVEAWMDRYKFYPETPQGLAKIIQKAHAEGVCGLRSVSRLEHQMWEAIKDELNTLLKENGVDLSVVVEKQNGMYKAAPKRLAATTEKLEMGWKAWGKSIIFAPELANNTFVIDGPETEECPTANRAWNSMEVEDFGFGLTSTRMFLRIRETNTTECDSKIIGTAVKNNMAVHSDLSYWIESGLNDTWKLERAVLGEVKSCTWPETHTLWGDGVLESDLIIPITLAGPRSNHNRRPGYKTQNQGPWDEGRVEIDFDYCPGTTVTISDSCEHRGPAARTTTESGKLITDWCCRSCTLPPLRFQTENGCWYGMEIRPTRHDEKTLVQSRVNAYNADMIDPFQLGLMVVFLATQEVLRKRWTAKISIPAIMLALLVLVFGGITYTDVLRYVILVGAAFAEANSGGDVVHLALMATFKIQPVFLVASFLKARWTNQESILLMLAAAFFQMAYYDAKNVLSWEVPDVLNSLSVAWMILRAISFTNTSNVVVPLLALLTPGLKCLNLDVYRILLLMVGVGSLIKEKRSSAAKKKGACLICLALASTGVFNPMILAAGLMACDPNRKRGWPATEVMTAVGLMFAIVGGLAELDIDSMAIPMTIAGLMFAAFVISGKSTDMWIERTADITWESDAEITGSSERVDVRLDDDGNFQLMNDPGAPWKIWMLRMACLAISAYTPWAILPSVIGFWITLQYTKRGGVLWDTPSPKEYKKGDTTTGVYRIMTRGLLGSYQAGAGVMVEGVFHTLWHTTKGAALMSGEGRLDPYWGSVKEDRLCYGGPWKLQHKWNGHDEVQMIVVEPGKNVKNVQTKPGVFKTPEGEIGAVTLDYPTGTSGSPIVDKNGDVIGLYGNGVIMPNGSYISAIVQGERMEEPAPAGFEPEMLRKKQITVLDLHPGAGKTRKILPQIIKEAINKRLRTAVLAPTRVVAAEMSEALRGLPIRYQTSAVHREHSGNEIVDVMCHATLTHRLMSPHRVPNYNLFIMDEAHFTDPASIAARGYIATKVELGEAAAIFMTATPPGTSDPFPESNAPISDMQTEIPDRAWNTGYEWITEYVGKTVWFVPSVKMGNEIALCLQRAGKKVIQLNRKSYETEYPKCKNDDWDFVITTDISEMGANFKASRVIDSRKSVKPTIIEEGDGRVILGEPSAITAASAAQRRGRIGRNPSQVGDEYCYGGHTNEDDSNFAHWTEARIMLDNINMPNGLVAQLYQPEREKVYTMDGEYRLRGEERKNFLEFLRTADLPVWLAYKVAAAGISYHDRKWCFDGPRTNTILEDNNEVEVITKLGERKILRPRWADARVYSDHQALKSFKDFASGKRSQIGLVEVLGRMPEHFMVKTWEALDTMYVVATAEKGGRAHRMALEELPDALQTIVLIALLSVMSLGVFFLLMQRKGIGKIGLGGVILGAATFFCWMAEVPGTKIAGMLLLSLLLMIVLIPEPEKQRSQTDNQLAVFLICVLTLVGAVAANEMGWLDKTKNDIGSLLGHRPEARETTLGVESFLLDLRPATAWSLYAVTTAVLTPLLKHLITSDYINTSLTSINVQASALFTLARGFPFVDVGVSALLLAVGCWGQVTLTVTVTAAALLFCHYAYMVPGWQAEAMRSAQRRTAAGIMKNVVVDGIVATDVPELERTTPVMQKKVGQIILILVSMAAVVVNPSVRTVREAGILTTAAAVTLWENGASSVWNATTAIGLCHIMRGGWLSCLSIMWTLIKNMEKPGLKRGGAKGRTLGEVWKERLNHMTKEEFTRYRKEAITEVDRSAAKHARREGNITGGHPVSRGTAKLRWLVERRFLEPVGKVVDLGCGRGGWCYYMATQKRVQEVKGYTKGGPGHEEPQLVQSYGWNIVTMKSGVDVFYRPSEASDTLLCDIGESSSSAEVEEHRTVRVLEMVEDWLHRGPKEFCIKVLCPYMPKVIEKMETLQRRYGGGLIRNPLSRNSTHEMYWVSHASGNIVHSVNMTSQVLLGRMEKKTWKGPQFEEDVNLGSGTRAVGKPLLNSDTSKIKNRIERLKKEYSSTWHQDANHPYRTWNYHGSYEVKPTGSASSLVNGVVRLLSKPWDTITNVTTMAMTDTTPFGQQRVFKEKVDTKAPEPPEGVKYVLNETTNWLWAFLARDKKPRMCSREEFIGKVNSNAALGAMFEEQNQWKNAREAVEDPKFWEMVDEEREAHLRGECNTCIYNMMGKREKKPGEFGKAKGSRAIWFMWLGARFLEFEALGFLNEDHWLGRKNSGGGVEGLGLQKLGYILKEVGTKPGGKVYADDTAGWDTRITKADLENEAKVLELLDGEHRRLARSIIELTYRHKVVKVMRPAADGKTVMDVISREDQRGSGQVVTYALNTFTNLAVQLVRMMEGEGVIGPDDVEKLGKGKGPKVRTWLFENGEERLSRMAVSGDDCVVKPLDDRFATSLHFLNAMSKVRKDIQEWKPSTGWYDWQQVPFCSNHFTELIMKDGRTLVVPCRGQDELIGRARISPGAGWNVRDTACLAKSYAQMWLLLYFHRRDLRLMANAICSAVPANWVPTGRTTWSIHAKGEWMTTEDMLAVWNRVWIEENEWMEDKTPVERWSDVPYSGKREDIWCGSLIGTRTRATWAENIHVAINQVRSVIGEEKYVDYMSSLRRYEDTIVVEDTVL

Take `C=CCNC1CCCC1`: the inhibition is 17% in the assay with Escherichia coli [1]; below 15% in the assay on Escherichia coli [2]; below 15% in [3]; below 15% in assay [4]; below 15% in the assay on Escherichia coli [5]; below 15% against Prothrombin (Bos taurus). In addition, the inhibition (in the assay with Escherichia coli [7]; with Escherichia coli [8]; in the assay on Escherichia coli [9]; in the assay on Escherichia coli [10]; in assay [11]) was below 15% throughout. Moreover, the Activity in assay [6] was below 0.1 L/mol/s.

As for `N#CCC(=O)Nc1ccc([N+](=O)[O-])cc1`, the inhibition (with Escherichia coli [1]; in the assay on Escherichia coli [2]; in [3]; in [4]; with Escherichia coli [5]; against Prothrombin (Bos taurus)) was below 15% each time. Besides, the inhibition (in the assay on Escherichia coli [7]; in the assay with Escherichia coli [8]; with Escherichia coli [9]; in the assay on Escherichia coli [10]; in [11]) was below 15% throughout. Also, the Activity in assay [6] is below 0.1 L/mol/s.

Turning to `C[S+](C)CC(=O)NCc1ccccc1`, the inhibition (with Escherichia coli [1]; with Escherichia coli [2]; in assay [3]; in assay [4]; with Escherichia coli [5]; against Prothrombin (Bos taurus)) was below 15% each time. For the same compound, the inhibition (in the assay on Escherichia coli [7]; in the assay with Escherichia coli [8]; with Escherichia coli [9]; in the assay with Escherichia coli [10]; in [11]) was below 15% each time.

For `O=C(CCl)Nc1ccc([N+](=O)[O-])cc1`, the inhibition (in the assay with Escherichia coli [1]; in the assay with Escherichia coli [2]; in assay [3]; in assay [4]; in the assay on Escherichia coli [5]; against Prothrombin (Bos taurus)) was below 15% each time. For the same compound, the inhibition (in the assay with Escherichia coli [7]; in the assay with Escherichia coli [8]; in the assay on Escherichia coli [9]; with Escherichia coli [10]; in [11]) was below 15% in each case. Further, the Activity in assay [6] was below 0.1 L/mol/s.

With `C=CCNc1ccc(F)cc1`, the inhibition with Escherichia coli [1] was 17%; in the assay with Escherichia coli [2], below 15%; in [3], below 15%; in assay [4], below 15%; with Escherichia coli [5], below 15%; on Prothrombin (Bos taurus) it was below 15%. Also, the inhibition (in the assay with Escherichia coli [7]; with Escherichia coli [8]; in the assay on Escherichia coli [9]; in the assay on Escherichia coli [10]; in assay [11]) was below 15% throughout. The Activity in assay [6] is below 0.1 L/mol/s.

Take `O=C(CCl)NCc1ccccc1`: the inhibition (in the assay on Escherichia coli [1]; with Escherichia coli [2]; in assay [3]; in assay [4]; in the assay with Escherichia coli [5]; against Prothrombin (Bos taurus)) was below 15% throughout. For the same compound, the inhibition (with Escherichia coli [7]; in the assay on Escherichia coli [8]; in the assay with Escherichia coli [9]; with Escherichia coli [10]; in assay [11]) was below 15% each time. In addition, the Activity in [6] was below 0.1 L/mol/s.

`C=CCNc1ccc([N+](=O)[O-])cc1`: the inhibition with Escherichia coli [1] was 20%; with Escherichia coli [2], below 15%; in assay [3], below 15%; in assay [4] it was below 15%; in the assay on Escherichia coli [5], below 15%; on Prothrombin (Bos taurus), below 15%. Also, the inhibition (in the assay with Escherichia coli [7]; in the assay with Escherichia coli [8]; with Escherichia coli [9]; in the assay with Escherichia coli [10]; in assay [11]) was below 15% in each case. In addition, the Activity in [6] is below 0.1 L/mol/s.

Regarding `BrC1=NOC(c2ccccc2)C1` (stereo not drawn), the inhibition (with Escherichia coli [1]; with Escherichia coli [2]; in assay [3]; in assay [4]; in the assay with Escherichia coli [5]; on Prothrombin (Bos taurus)) was below 15% in each case. Moreover, the inhibition in the assay on Escherichia coli [7] was below 15%; in the assay on Escherichia coli [8], below 17%; with Escherichia coli [9], below 15%; in the assay with Escherichia coli [10], below 15%; in [11], below 15%. For the same compound, in [6], the Activity was below 0.1 L/mol/s.

For the compound `Cc1ccc(NC(=O)CC#N)cc1`, the inhibition (with Escherichia coli [1]; in the assay with Escherichia coli [2]; in assay [3]; in [4]; with Escherichia coli [5]; against Prothrombin (Bos taurus)) was below 15% throughout. In addition, the inhibition (in the assay on Escherichia coli [7]; in the assay on Escherichia coli [8]; with Escherichia coli [9]; with Escherichia coli [10]; in assay [11]) was below 15% in each case. In assay [6], the Activity was below 0.1 L/mol/s.

In the case of `CC(=O)Nc1ccc([N+](=O)[O-])cc1`, the inhibition (with Escherichia coli [1]; in the assay with Escherichia coli [2]; in [3]; in [4]; with Escherichia coli [5]; on Prothrombin (Bos taurus)) was below 15% in each case. Besides, the inhibition (with Escherichia coli [7]; in the assay on Escherichia coli [8]; in the assay on Escherichia coli [9]; in the assay on Escherichia coli [10]; in assay [11]) was below 15% throughout. Besides, the Activity in assay [6] is below 0.1 L/mol/s.

For `C[S+](C)CC(=O)NC1CCCC1`, the inhibition (in the assay with Escherichia coli [1]; in the assay with Escherichia coli [2]; in assay [3]; in assay [4]; with Escherichia coli [5]; against Prothrombin (Bos taurus)) was below 15% each time. Moreover, the inhibition was below 15% with Escherichia coli [7]; below 15% in the assay with Escherichia coli [8]; below 15% in the assay on Escherichia coli [9]; 17% with Escherichia coli [10]; below 15% in [11].

On to `CNC(=O)C[S+](C)C`, for which the inhibition (in the assay on Escherichia coli [1]; in the assay on Escherichia coli [2]; in [3]; in assay [4]; with Escherichia coli [5]; against Prothrombin (Bos taurus)) was below 15% in each case. The inhibition with Escherichia coli [7] is 14%; in the assay on Escherichia coli [8], below 15%; in the assay with Escherichia coli [9], below 15%; with Escherichia coli [10], 20%; in assay [11], below 15%.

Turning to `C[S+](C)CC(=O)Nc1ccc(F)cc1`, the inhibition (with Escherichia coli [1]; in the assay on Escherichia coli [2]; in assay [3]; in assay [4]; in the assay with Escherichia coli [5]; at Prothrombin (Bos taurus)) was below 15% in each case. Also, the inhibition in the assay with Escherichia coli [7] is below 15%; with Escherichia coli [8], below 15%; in the assay with Escherichia coli [9] it was below 15%; in the assay with Escherichia coli [10], 15%; in assay [11], below 15%.

On to `C[S+](C)CC(=O)NCCc1ccccc1`, for which the inhibition (with Escherichia coli [1]; in the assay on Escherichia coli [2]; in assay [3]; in assay [4]; with Escherichia coli [5]; against Prothrombin (Bos taurus)) was below 15% throughout. Besides, the inhibition (with Escherichia coli [7]; in the assay with Escherichia coli [8]; in the assay with Escherichia coli [9]; in the assay with Escherichia coli [10]; in assay [11]) was below 15% in each case.
